Key:
[1] = target: Delta-type opioid receptor (Rattus norvegicus, UniProt P33533); assay: Binding affinity was measured against Opioid receptor delta 1 using [3H]p-Cl-DPDPE as radioligand.
Mu-type opioid receptor [2] = target: Mu-type opioid receptor (Rattus norvegicus, UniProt P33535); assay: Binding affinity was measured against Opioid receptor mu 1 using [3H]-DAMGO as radioligand.
[3] = target: Delta-type opioid receptor (Homo sapiens, UniProt P41143); assay: Binding affinity was measured against cloned human Opioid receptor delta 1 (wild-type,Wt)
[4] = target: Delta-type opioid receptor (Mus musculus, UniProt P32300); assay: Tested for electrically induced smooth muscle contractions from mouse vas deferens expressed in delta opioid receptors; type: functional
Outline: (§1)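 Electrically stimulated contractions of male Hartley guinea pig ileum longitudinal muscle–myenteric plexus (1 g tension, 0.4-ms pulses) or male ICR mouse vas deferens (0.5 g, 2.0-ms pulses, Mg-free Krebs). Baths at 37 °C, oxygenated Krebs, 0.1 Hz, supramaximal voltage. Agonist left 3 min. Percent inhibition of twitch height, IC50 from Hill fit, ≥4 tissues.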

Mu-type opioid receptor [5] = target: Mu-type opioid receptor (Cavia porcellus, UniProt P97266); assay: Tested for electrically induced smooth muscle contractions from guinea pig ileum expressed in mu opioid receptors; type: functional, tissue-based; outline: as §1
[6] = target: Mu-type opioid receptor (Cavia porcellus) (UniProt P97266); assay: Tested for electrically induced smooth muscle contractions from guinea pig ileum expressed in mu opioid receptors at 60 uM; type: functional, tissue-based
Cavia porcellus = species: Cavia porcellus; assay: mu-opioid receptor antagonistic activity was measured in guinea pig ileum.; type: functional
[7] = target: Opioid receptors; mu & delta (Homo sapiens) (UniProt P41143+P35372); assay: It is the ratio of EC50(mu receptor) to that of EC50 for(delta receptor); type: functional
Sequence of Opioid receptors; mu & delta (Homo sapiens) (P35372 whole entry, looked up): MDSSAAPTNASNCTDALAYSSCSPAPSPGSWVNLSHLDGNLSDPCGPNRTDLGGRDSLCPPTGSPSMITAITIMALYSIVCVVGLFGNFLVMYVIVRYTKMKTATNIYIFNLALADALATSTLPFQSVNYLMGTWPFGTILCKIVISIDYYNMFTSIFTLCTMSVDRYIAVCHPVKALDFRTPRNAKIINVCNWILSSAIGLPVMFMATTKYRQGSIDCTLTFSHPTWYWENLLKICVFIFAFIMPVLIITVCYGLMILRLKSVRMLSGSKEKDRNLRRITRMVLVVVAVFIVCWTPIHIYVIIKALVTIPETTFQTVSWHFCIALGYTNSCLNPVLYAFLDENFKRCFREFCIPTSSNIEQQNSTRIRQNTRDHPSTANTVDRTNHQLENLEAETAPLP
Sequence of Opioid receptors; mu & delta (Homo sapiens) (P41143 whole entry, looked up): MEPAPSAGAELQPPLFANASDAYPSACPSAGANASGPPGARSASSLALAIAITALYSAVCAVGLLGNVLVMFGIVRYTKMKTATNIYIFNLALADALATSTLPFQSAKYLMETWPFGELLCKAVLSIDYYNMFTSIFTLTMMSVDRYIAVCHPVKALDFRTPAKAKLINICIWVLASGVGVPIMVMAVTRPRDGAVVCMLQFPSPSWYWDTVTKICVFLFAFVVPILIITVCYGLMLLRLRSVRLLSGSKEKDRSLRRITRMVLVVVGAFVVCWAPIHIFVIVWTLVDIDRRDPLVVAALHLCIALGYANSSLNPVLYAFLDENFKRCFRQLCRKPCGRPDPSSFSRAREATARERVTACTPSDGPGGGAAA

Sequence of Mu-type opioid receptor (Cavia porcellus, UniProt P97266) (P97266 whole entry): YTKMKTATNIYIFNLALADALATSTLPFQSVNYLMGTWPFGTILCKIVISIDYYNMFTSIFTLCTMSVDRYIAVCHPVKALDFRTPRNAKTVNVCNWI
Sequence of Delta-type opioid receptor (Rattus norvegicus, UniProt P33533) (P33533 whole entry): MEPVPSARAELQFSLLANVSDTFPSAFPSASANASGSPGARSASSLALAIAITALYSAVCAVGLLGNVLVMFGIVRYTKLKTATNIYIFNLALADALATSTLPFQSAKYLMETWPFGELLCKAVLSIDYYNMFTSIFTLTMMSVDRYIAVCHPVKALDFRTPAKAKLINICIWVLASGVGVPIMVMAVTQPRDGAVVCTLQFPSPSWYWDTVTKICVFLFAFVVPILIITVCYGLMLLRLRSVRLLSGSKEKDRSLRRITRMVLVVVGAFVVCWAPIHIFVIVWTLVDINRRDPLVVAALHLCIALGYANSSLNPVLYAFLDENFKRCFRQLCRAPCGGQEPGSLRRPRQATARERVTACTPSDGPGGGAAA
Sequence of Delta-type opioid receptor (Mus musculus, UniProt P32300) (P32300 whole entry): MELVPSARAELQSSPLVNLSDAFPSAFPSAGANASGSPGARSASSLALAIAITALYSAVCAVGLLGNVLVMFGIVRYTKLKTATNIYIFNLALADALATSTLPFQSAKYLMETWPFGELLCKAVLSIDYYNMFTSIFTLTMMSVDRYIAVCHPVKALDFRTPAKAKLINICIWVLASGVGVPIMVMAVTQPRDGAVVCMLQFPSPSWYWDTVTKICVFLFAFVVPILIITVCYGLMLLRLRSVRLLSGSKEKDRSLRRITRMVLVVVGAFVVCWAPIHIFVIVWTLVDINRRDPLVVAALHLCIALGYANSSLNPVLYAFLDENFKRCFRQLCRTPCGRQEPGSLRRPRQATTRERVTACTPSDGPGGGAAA
Sequence of Mu-type opioid receptor (Rattus norvegicus, UniProt P33535) (P33535 whole entry): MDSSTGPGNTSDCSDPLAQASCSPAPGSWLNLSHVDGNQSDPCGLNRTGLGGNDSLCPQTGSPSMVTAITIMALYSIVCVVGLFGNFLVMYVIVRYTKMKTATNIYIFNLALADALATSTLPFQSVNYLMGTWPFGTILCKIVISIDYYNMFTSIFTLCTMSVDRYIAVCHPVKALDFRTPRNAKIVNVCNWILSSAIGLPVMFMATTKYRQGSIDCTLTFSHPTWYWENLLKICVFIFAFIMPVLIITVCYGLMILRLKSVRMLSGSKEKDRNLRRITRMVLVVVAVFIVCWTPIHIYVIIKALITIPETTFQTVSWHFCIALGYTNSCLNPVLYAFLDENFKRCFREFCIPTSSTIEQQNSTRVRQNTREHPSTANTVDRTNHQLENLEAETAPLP
Sequence of Delta-type opioid receptor (Homo sapiens, UniProt P41143) (P41143 whole entry): as the sequence (P41143 whole entry, looked up) above
Sequence of Mu-type opioid receptor (Cavia porcellus) (P97266 whole entry): as the sequence (P97266 whole entry) above

Row | Compound | IC50 [1] [µM] | IC50 (Mu-type opioid receptor [2]) [µM] | EC50 [4] [µM] | EC50 (Mu-type opioid receptor [5]) [µM] | also measured
1 | Oc1cccc(C(c2ccc(-c3ccccc3)cc2)N2CCN(Cc3ccccc3)CC2)c1 (centres undefined) | 0.031 | 27 |  |  | 
2 | CC(C)(C)c1ccc(C(c2cccc(O)c2)N2CCN(Cc3ccccc3)CC2)cc1 (stereo in doubt) |  |  | 0.085 | 39 | IC50 [3]: 0.00551 µM
3 | COc1cccc(C(c2ccc(C(C)(C)C)cc2)N2CCN(Cc3ccccc3)CC2)c1 (centres undefined) | 1.8 | > 8 |  |  | 
4 | C=CCN1C[C@H](C)N([C@H](c2ccc(C(=O)N(CC)CC)cc2)c2cccc(OC)c2)C[C@H]1C [SNC-80] |  | 2.5 |  |  | 
5 | Oc1cccc(CN2CCN(Cc3ccccc3)CC2)c1 | 6.4 |  |  |  | 
6 | CC(C)(C)c1ccc(C(c2cccc(O)c2)N2CCN(Cc3ccccc3)CC2)cc1 (single isomer, unassigned; (-)) |  |  | 0.36 | 7.6 | 
7 | Cc1cc(O)cc(C)c1[C@@H](C)[C@H](N)C(=O)N[C@H]1C(=O)NCC(=O)N[C@@H](Cc2ccccc2)C(=O)N[C@@H](C(=O)O)C(C)(C)SSC1(C)C | 0.005 | 4.3 | 0.0018 |  | inhibition [6]: 0%; IC50 (Cavia porcellus): 5 µM; Selectivity [7]: > 33000
8 | Oc1cccc(C(c2ccccc2)N2CCN(Cc3ccccc3)CC2)c1 (centres undefined) | 0.034 | 0.5 | 0.174 | 1.25 | Selectivity [7]: 7.1
9 | CC(c1cccc(O)c1)N1CCN(Cc2ccccc2)CC1 (centres undefined) | 0.61 | 0.78 |  |  | 
10 | C=CCN1C[C@H](C)N([C@H](c2ccc(C(=O)N(CC)CC)cc2)c2cccc(O)c2)C[C@H]1C | 0.00031 |  |  |  | 
11 | CC(C)(C)c1ccc(C(c2cccc(O)c2)N2CCN(Cc3ccccc3)CC2)cc1 (single isomer, unassigned; (+)) |  |  | 0.21 | 3 | 
12 | CC(C)CC(c1cccc(O)c1)N1CCN(Cc2ccccc2)CC1 (centres undefined) | 0.42 | 2.1 |  |  | 

— ChEMBL document CHEMBL1131191, “De novo design, synthesis, and biological activities of high-affinity and selective non-peptide agonists of the delta-opioid receptor” (J Med Chem, 1998)
